According to ChEMBL document CHEMBL4364242, “Novel cationic bis(acylhydrazones) as modulators of Epstein-Barr virus immune evasion acting through disruption of interaction between nucleolin and G-quadruplexes of EBNA1 mRNA” (Eur J Med Chem, 2019):
Active and inactive are the calls of the source. The calls are words filed in the database; no cut-off is given here.

How the values were obtained:
NCI-H1299 [1] = experiment: Cytotoxicity against OVA-over expressing human H1299 cells at 10 uM incubated for 40 hrs; assay type: cell-based; settings: nci-h1299, 40 h
NCI-H1299 [2] = experiment: Cytotoxicity against 235Gar-OVA-over expressing human H1299 cells at 10 uM incubated for 40 hrs; assay type: cell-based; settings: nci-h1299, 40 h
human gammaherpesvirus 4 [3] = experiment: Binding affinity to EBNA1 G4-quadruplex in human H1299 cells assessed as EB virus EBNA1 expression at 10 uM incubated for 40 hrs by western blot analysis; assay type: cell-based
How it was run: (§1)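 H1299 cells in RPMI-1640 with 10% FBS at 37 °C, 5% CO2, transiently transfected with EBNA1 or EBNA1ΔGAr constructs, then treated with 10 μM compound (DMSO vehicle) for 40 h. Lysates taken 48 h post-transfection and western blotted with anti-EBNA1 (OT1X). Levels normalized to GAPDH; at least three repeats.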

NCI-H1299 [4] = experiment: Effect on 235Gar-OVA expression in human H1299 cells at 10 uM incubated for 40 hrs by western blot analysis; assay type: functional; parameters: unit not given here
How it was run: (§2)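 OVA or 235GAr-OVA constructs transiently transfected into H1299 cells, followed by 40 h exposure to 10 μM compound or DMSO. Whole-cell lysates immunoblotted with rabbit anti-OVA; signal normalized to GAPDH. Experiments repeated at least three times.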

human gammaherpesvirus 4 [5] = experiment: Binding affinity to EBNA1 G4-quadruplex in human H1299 cells assessed as EB virus EBNA1 deleted GAr expression at 10 uM incubated for 40 hrs by western blot analysis; assay type: cell-based; how it was run: as §1
[6] = Displacement of TO from EB virus g4-EBNA1 mRNA measured after 5 mins by FID assay; parameters: species or system human gammaherpesvirus 4
How it was run: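 g4-EBNA1 RNA annealed 95 °C 5 min in K100 buffer (10 mM KAsO2Me2, 100 mM KCl, 1 mM EDTA, 1% DMSO), then mixed with TO; final 0.25 μM RNA and 0.5 μM TO, ligand 0–2.5 μM. Fluorescence read after 5 min shaking (485/520 nm), in duplicate. Displacement = 100×(1−F/F0); DC50 interpolated from the curve.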

NCI-H1299 [7] = experiment: Effect on OVA expression in human H1299 cells at 10 uM incubated for 40 hrs by western blot analysis; assay type: functional; parameters: unit not given here; how it was run: as §2
human gammaherpesvirus 4 [8] = experiment: Binding affinity to EB virus F-g4-EBNA1 mRNA assessed as increase in melting temperature at 1 uM by fluorescence method
[9] = Binding affinity to […] (unknown origin) assessed as increase in melting temperature at 1 uM by fluorescence method
How it was run: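 Labeled F-myc22-T DNA (5'-FAM/3'-TAMRA) melted with 1 μM ligand in K-1 buffer (10 mM LiAsO2Me2, 1 mM KCl, 99 mM LiCl, pH 7.3). Ramp 0.5 °C/min from 25 to 95 °C. Tm taken from first-derivative maxima and ΔTm calculated versus ligand-free control.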

Homo sapiens = species: Homo sapiens; experiment: Binding affinity to […] assessed as increase in melting temperature at 1 uM by fluorescence method
How it was run: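 F-25TAG-T telomeric DNA (5'-FAM/3'-TAMRA) melted with 1 μM ligand in K-100 buffer (10 mM LiAsO2Me2, 100 mM KCl, pH 7.3). Heating 25–95 °C at 0.5 °C/min. ΔTm derived from first-derivative Tm maxima relative to the no-ligand run.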

[10] = Inhibition of recombinant NCL (unknown origin)/EB virusG4-EBNA1 mRNA interaction at 10 uM by RNA pull-down assay
How it was run: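 Biotin-TEG RNA (g4-EBNA1 or non-G4 GM) folded in 10 mM Tris pH 7.5, 100 mM KCl, 0.1 mM EDTA (95 °C 5 min, cooled 2 °C/min), then bound to blocked streptavidin beads. 200 ng recombinant NCL added for 90 min at room temperature with 10 μM compound or DMSO. Beads washed up to 800 mM KCl; eluates western-blotted for NCL.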

C[n+]1ccc(C=NNC(=O)c2ccc3ccc4ccc(C(=O)NN=Cc5cc[n+](C)cc5)nc4c3n2)cc1.[I-].[I-]
Activity (NCI-H1299 [1]): Toxic | Activity (NCI-H1299 [2]): Toxic

C[n+]1ccc(/C=N/NC(=O)c2cc(C(=O)N/N=C/c3cc[n+](C)cc3)ncn2)cc1.[I-].[I-]
Activity (human gammaherpesvirus 4 [3]): inactive | Activity (NCI-H1299 [4]): 80 | Activity (human gammaherpesvirus 4 [5]): inactive | IC50 [6]: > 2500 nM | Activity (NCI-H1299 [7]): 92

C[n+]1ccc(/C=N/NC(=O)c2cccc(C(=O)N/N=C/c3cc[n+](C)cc3)n2)cc1.[I-].[I-]
Activity (human gammaherpesvirus 4 [3]): inactive | Activity (NCI-H1299 [4]): 106 | ΔTm (human gammaherpesvirus 4 [8]): < 10 °C | Activity (human gammaherpesvirus 4 [5]): inactive | IC50 [6]: 2320 nM | Activity (NCI-H1299 [7]): 93

CC[n+]1cccc2cc(/C=N/NC(=O)c3cc(C(=O)N/N=C/c4ccc5c(ccc[n+]5CC)c4)ncn3)ccc21.[I-].[I-]
Activity (human gammaherpesvirus 4 [3]): Active | Activity (NCI-H1299 [4]): 48 | Activity (NCI-H1299 [1]): Toxic | Activity (human gammaherpesvirus 4 [5]): Active | Activity (NCI-H1299 [2]): Toxic | IC50 [6]: > 2500 nM | Activity (NCI-H1299 [7]): 47

O=C(N/N=C/c1cc[n+](Cc2ccccc2)c2ccccc12)c1ccc2ccc3ccc(C(=O)N/N=C/c4cc[n+](Cc5ccccc5)c5ccccc45)nc3c2n1.[Br-].[Br-]
ΔTm [9]: 15 to 30 °C | ΔTm (Homo sapiens): 15 to 30 °C | Activity (human gammaherpesvirus 4 [3]): inactive | Activity (NCI-H1299 [4]): 96 | ΔTm (human gammaherpesvirus 4 [8]): 20 to 30 °C | Activity (human gammaherpesvirus 4 [5]): inactive | IC50 [6]: 340 nM | Activity (NCI-H1299 [7]): 114

C[n+]1ccc(/C=N/NC(=O)c2ccc3ccc4ccc(C(=O)N/N=C/c5cc[n+](C)cc5)nc4c3n2)cc1.[I-].[I-]
ΔTm [9]: 15 to 30 °C | ΔTm (Homo sapiens): 15 to 30 °C | Activity (human gammaherpesvirus 4 [3]): Active | Activity (NCI-H1299 [4]): 78 | ΔTm (human gammaherpesvirus 4 [8]): 10 to 20 °C | Activity (human gammaherpesvirus 4 [5]): Active | IC50 [6]: 320 nM | Activity (NCI-H1299 [7]): 76

O=C(N/N=C/c1cc[n+](Cc2ccccc2)c2ccccc12)c1ccc2ccc(C(=O)N/N=C/c3cc[n+](Cc4ccccc4)c4ccccc34)nc2n1.[Br-].[Br-]
ΔTm [9]: 15 to 30 °C | ΔTm (Homo sapiens): 15 to 30 °C | Activity (human gammaherpesvirus 4 [3]): inactive | Activity (NCI-H1299 [4]): 106 | Activity (human gammaherpesvirus 4 [8]): Active | Activity (human gammaherpesvirus 4 [5]): inactive | IC50 [6]: 710 nM | Activity (NCI-H1299 [7]): 93

CC[n+]1cccc2cc(/C=N/NC(=O)c3cccc(C(=O)N/N=C/c4ccc5c(ccc[n+]5CC)c4)n3)ccc21.[I-].[I-]
ΔTm [9]: 15 to 30 °C | ΔTm (Homo sapiens): 15 to 30 °C | Activity (human gammaherpesvirus 4 [3]): inactive | Activity (NCI-H1299 [4]): 86 | Activity (human gammaherpesvirus 4 [8]): Active | Activity (human gammaherpesvirus 4 [5]): inactive | IC50 [6]: 740 nM | Activity (NCI-H1299 [7]): 98

O=C(N/N=C/c1cc[n+](Cc2ccccc2)c2ccccc12)c1cccc(C(=O)N/N=C/c2cc[n+](Cc3ccccc3)c3ccccc23)n1.[Br-].[Br-]
ΔTm [9]: 15 to 30 °C | ΔTm (Homo sapiens): 15 to 30 °C | Activity (human gammaherpesvirus 4 [3]): Active | Activity (NCI-H1299 [4]): 134 | Activity (human gammaherpesvirus 4 [8]): Active | Activity (human gammaherpesvirus 4 [5]): Active | IC50 [6]: 390 nM | Activity (NCI-H1299 [7]): 149

O=C(N/N=C/c1ccc2c(ccc[n+]2Cc2ccccc2)c1)c1ccc2ccc(C(=O)N/N=C/c3ccc4c(ccc[n+]4Cc4ccccc4)c3)nc2n1.[Br-].[Br-]
ΔTm [9]: 15 to 30 °C | ΔTm (Homo sapiens): 15 to 30 °C | Activity (human gammaherpesvirus 4 [3]): inactive | Activity (NCI-H1299 [4]): 104 | Activity (human gammaherpesvirus 4 [8]): Active | Activity (human gammaherpesvirus 4 [5]): inactive | IC50 [6]: 1090 nM | Activity (NCI-H1299 [7]): 108

CC[n+]1cccc2cc(/C=N/NC(=O)c3ccc4ccc5ccc(C(=O)N/N=C/c6ccc7c(ccc[n+]7CC)c6)nc5c4n3)ccc21.[I-].[I-]
ΔTm [9]: 15 to 30 °C | ΔTm (Homo sapiens): 15 to 30 °C | Activity (human gammaherpesvirus 4 [3]): inactive | Activity (NCI-H1299 [4]): 80 | ΔTm (human gammaherpesvirus 4 [8]): 20 to 30 °C | Activity (human gammaherpesvirus 4 [5]): inactive | IC50 [6]: 590 nM | Activity (NCI-H1299 [7]): 96

O=C(N/N=C/c1cc[n+](Cc2ccccc2)c2ccccc12)c1cc(C(=O)N/N=C/c2cc[n+](Cc3ccccc3)c3ccccc23)ncn1.[Br-].[Br-]
Activity (human gammaherpesvirus 4 [3]): inactive | Activity (NCI-H1299 [4]): 108 | Activity (human gammaherpesvirus 4 [5]): inactive | IC50 [6]: 1240 nM | Activity (NCI-H1299 [7]): 106

CC[n+]1cccc2cc(/C=N/NC(=O)c3ccc4ccc(C(=O)N/N=C/c5ccc6c(ccc[n+]6CC)c5)nc4n3)ccc21.[I-].[I-]
ΔTm [9]: 15 to 30 °C | ΔTm (Homo sapiens): 15 to 30 °C | Activity (human gammaherpesvirus 4 [3]): inactive | Activity (NCI-H1299 [4]): 82 | Activity (human gammaherpesvirus 4 [8]): Active | Activity (human gammaherpesvirus 4 [5]): inactive | IC50 [6]: 800 nM | Activity (NCI-H1299 [7]): 111

C[n+]1ccc(/C=N/NC(=O)c2ccc3ccc(C(=O)N/N=C/c4cc[n+](C)c5ccccc45)nc3n2)c2ccccc21.[I-].[I-]
ΔTm [9]: 15 to 30 °C | ΔTm (Homo sapiens): 15 to 30 °C | Activity (human gammaherpesvirus 4 [3]): inactive | Activity (NCI-H1299 [4]): 95 | Activity (human gammaherpesvirus 4 [8]): Active | Activity (human gammaherpesvirus 4 [5]): inactive | IC50 [6]: 610 nM | Activity (NCI-H1299 [7]): 100

C[n+]1ccc(/C=N/NC(=O)c2cc(C(=O)N/N=C/c3cc[n+](C)c4ccccc34)ncn2)c2ccccc21.[I-].[I-]
Activity (human gammaherpesvirus 4 [3]): inactive | Activity (NCI-H1299 [4]): 89 | Activity (human gammaherpesvirus 4 [5]): inactive | IC50 [6]: 740 nM | Activity (NCI-H1299 [7]): 103

O=C(N/N=C/c1ccc2c(ccc[n+]2Cc2ccccc2)c1)c1ccc2ccc3ccc(C(=O)N/N=C/c4ccc5c(ccc[n+]5Cc5ccccc5)c4)nc3c2n1.[Br-].[Br-]
ΔTm [9]: 15 to 30 °C | ΔTm (Homo sapiens): 15 to 30 °C | Activity (human gammaherpesvirus 4 [3]): inactive | Activity (NCI-H1299 [4]): 111 | ΔTm (human gammaherpesvirus 4 [8]): 20 to 30 °C | Activity (human gammaherpesvirus 4 [5]): inactive | IC50 [6]: 650 nM | Activity (NCI-H1299 [7]): 94

C[n+]1cc(NC(=O)c2ccc3ccc4ccc(C(=O)Nc5cc6ccccc6[n+](C)c5)nc4c3n2)cc2ccccc21
fold change (FC) [10]: 2 | ΔTm [9]: > 35 °C | ΔTm (Homo sapiens): > 35 °C | ΔTm (human gammaherpesvirus 4 [8]): 30 °C | IC50 [6]: 310 nM

C[n+]1ccc(/C=N/NC(=O)c2ccc3ccc(C(=O)N/N=C/c4cc[n+](C)cc4)nc3n2)cc1.[I-].[I-]
Activity (human gammaherpesvirus 4 [3]): inactive | Activity (NCI-H1299 [4]): 112 | ΔTm (human gammaherpesvirus 4 [8]): < 10 °C | Activity (human gammaherpesvirus 4 [5]): inactive | IC50 [6]: 930 nM | Activity (NCI-H1299 [7]): 99

O=C(N/N=C/c1ccc2c(ccc[n+]2Cc2ccccc2)c1)c1cc(C(=O)N/N=C/c2ccc3c(ccc[n+]3Cc3ccccc3)c2)ncn1.[Br-].[Br-]
Activity (human gammaherpesvirus 4 [3]): Active | Activity (NCI-H1299 [4]): 139 | Activity (human gammaherpesvirus 4 [5]): Active | IC50 [6]: > 2500 nM | Activity (NCI-H1299 [7]): 137
